Active and inactive are the calls of the source. No cut-off for these calls is given here.
Tests used:
Plasmodium berghei [1] = experiment: Antimalarial activity against Plasmodium berghei ANKA infected in NMRI mice (Mus musculus) assessed as reduction in parasitemia at 3 times 100 mg/kg, perorally measured on day 3 postinfection; assay type: functional; set-up: scale not given: the % may be the effect or the level left; settings: route oral
In short: (§1)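 P. berghei ANKA given intravenously to groups of 5 female NMRI mice (20–22 g): 0.2 ml of 1 × 10^8 parasitized erythrocytes/ml from a donor mouse. Oral dosing in 0.5% carboxymethyl cellulose. Parasitemia counted by microscopy. Activity is the control-minus-treated parasitemia difference, expressed as percent of untreated controls.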

Plasmodium berghei [2] = experiment: Antimalarial activity against Plasmodium berghei ANKA infected in NMRI mice (Mus musculus) assessed as survival rate at 10 mg/kg, perorally administered as single dose; assay type: functional; settings: route oral
In short: (§2)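 Infection: 5 female NMRI mice (20–22 g) per group, inoculated intravenously with 0.2 ml of donor blood at 1 × 10^8 parasitized erythrocytes/ml. Oral administration in 0.5% carboxymethyl cellulose. Survival time recorded up to 30 days after infection and averaged per group.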

Plasmodium berghei [3] = experiment: Antimalarial activity against Plasmodium berghei ANKA infected in NMRI mice (Mus musculus) assessed as survival rate at 100 mg/kg, perorally administered as single dose; assay type: functional; settings: route oral; in short: as §2
Plasmodium berghei [4] = experiment: Antimalarial activity against Plasmodium berghei ANKA infected in NMRI mice (Mus musculus) assessed as mean survival time at 3 times 30 mg/kg, perorally; assay type: functional; settings: route oral; in short: as §2
Plasmodium berghei [5] = experiment: Antimalarial activity against Plasmodium berghei ANKA infected in NMRI mice (Mus musculus) assessed as mean survival time at 3 times 100 mg/kg, perorally; assay type: functional, organism-based; set-up: dose 100 mg/kg
Plasmodium berghei [6] = experiment: Antimalarial activity against Plasmodium berghei ANKA infected in NMRI mice (Mus musculus) assessed as cure rate at 10 mg/kg, perorally administered as single dose […]; assay type: functional; settings: route oral
In short: (§3)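 Female NMRI mice (20–22 g), 5 per group, infected intravenously with 0.2 ml of 1 × 10^8 parasitized erythrocytes/ml from a fresh donor mouse. Compound suspended in 0.5% carboxymethyl cellulose and given orally. Survival followed to day 30 post-infection; an animal was scored cured if it survived to day 30 without parasites.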

Plasmodium berghei [7] = experiment: Antimalarial activity against Plasmodium berghei ANKA infected in NMRI mice (Mus musculus) assessed as cure rate at 30 mg/kg, perorally administered as single dose […]; assay type: functional; settings: route oral; in short: as §3
Plasmodium berghei [8] = experiment: Antimalarial activity against Plasmodium berghei ANKA infected in NMRI mice (Mus musculus) assessed as cure rate at 60 mg/kg, perorally administered as single dose […]; assay type: functional; settings: route oral; in short: as §3
Plasmodium berghei [9] = experiment: Antimalarial activity against Plasmodium berghei ANKA infected in NMRI mice (Mus musculus) assessed as cure rate at 100 mg/kg, perorally administered as single dose measured on […]; assay type: functional; settings: route oral; in short: as §3
Plasmodium berghei [10] = experiment: Antimalarial activity against Plasmodium berghei ANKA infected in NMRI mice (Mus musculus) assessed as cure rate at 3 times 30 mg/kg, perorally measured […]; assay type: functional; settings: route oral; in short: as §3
Mus musculus [11] = experiment: Toxicity in NMRI mice (Mus musculus) infected with Plasmodium berghei ANKA at 15 mg/kg, perorally administered as single dose measured up to 30 days postinfection; assay type: organism-based; set-up: dose 15 mg/kg, route oral; settings: in vivo, po, 720 h
Mus musculus [12] = experiment: Toxicity in NMRI mice (Mus musculus) infected with Plasmodium berghei ANKA at 60 mg/kg, perorally administered as single dose measured up to 30 days postinfection; assay type: organism-based; set-up: dose 60 mg/kg, route oral; settings: in vivo, po, 720 h
[13] = Binding affinity to wild type Plasmodium falciparum DHFR by competitive binding assay
Dihydrofolate reductase = target: T1, Dihydrofolate reductase (Homo sapiens, UniProt P00374); experiment: Binding affinity to human recombinant DHFR expressed in Escherichia coli BL21(DE3) by competitive binding assay
T1 sequence (P00374 whole entry): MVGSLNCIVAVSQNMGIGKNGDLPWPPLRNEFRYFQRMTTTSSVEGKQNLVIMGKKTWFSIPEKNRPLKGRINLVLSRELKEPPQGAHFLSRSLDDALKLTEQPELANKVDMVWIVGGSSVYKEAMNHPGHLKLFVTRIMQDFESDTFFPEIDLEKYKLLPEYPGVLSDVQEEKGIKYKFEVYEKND

Rattus norvegicus = experiment: Toxicity in Wistar rat assessed as occurrence of massive bone marrow atrophy at => 50 mg/kg, po after 2 weeks; assay type: organism-based; set-up: dose 50 mg/kg, route oral; settings: in vivo, 336 h
In short: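 Male Wistar rats, about 10 weeks old (254–292 g), 5 per group, gavaged daily with 50, 150 or 500 mg/kg/day. Vehicle was 10% of 1% aqueous Solutol HS15 plus 90% of 0.5% aqueous methylcellulose; exploratory 2-week design. Clinical observations, body weight, food intake, hematology, clinical chemistry and gross pathology recorded. Histopathology covered gross lesions and selected organs in the control and low-dose groups.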

Plasmodium berghei [14] = experiment: Antimalarial activity against Plasmodium berghei ANKA infected in perorally dosed NMRI mice (Mus musculus) assessed as reduction in parasitemia administered as single dose measured on day 3 postinfection; assay type: functional; settings: po, 72 h
Plasmodium falciparum = experiment: Antimalarial activity against pyrimethamine-resistant Plasmodium falciparum clinical isolate harboring S108N, N51I mutation in DHFR assessed as decrease in parasitaemia; assay type: functional, organism-based
In short: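 P. falciparum grown in RPMI 1640 with 10% (v/v) human serum, 25 mM bicarbonate, 2 mM glutamine, 25 mM HEPES, 5 nM para-aminobenzoic acid and 23 nM folic acid. Parasites exposed to a concentration series. Read-out is [3H]hypoxanthine incorporation into nucleic acid. IC50 taken from non-linear regression of the dose–response curve.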

[15] = Cmax in CD-1 mouse at 25 mg/kg, po; assay type: ADME, organism-based; set-up: dose 25 mg/kg, route oral; settings: in vivo
In short: (§4)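 Mice dosed with 25 mg/kg p.o. as a 2.5 mg/ml suspension in 0.5% CMC, or with 5 mg/kg i.v. at 1 mg/ml in 10% NMP, 30% PEG 400 and 60% of 10% vitamin E-TPGS. Blood sampled at several time points. Plasma extracted with acidified acetonitrile (8:1) and quantified by LC-MS, LLOQ 12 ng/ml.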

[16] = AUC in CD-1 mouse at 25 mg/kg, po; assay type: ADME, organism-based; set-up: dose 25 mg/kg, route oral; settings: plasma; in short: as §4
[17] = AUC in Wistar rat at 25 mg/kg, po; assay type: ADME, organism-based; set-up: dose 25 mg/kg, route oral; settings: plasma
In short: (§5)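 Rats dosed with 25 mg/kg p.o. as a 2.5 mg/ml suspension in 0.5% CMC, or with 5 mg/kg i.v. at 1 mg/ml in 10% NMP, 30% PEG 400 and 60% of 10% vitamin E-TPGS. Plasma sampled over time, extracted with acidified acetonitrile (8:1) and quantified by LC-MS, LLOQ 12 ng/ml.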

[18] = Half life in Wistar rat at 25 mg/kg, po; assay type: ADME, organism-based; set-up: dose 25 mg/kg, route oral; settings: in vivo; in short: as §5
[19] = Oral bioavailability in Wistar rat at 25 mg/kg; assay type: ADME, organism-based; settings: in vivo; in short: as §5
[20] = Clearance in Wistar rat at 5 mg/kg, iv; assay type: ADME, organism-based; set-up: dose 5 mg/kg, route intravenous; settings: in vivo; in short: as §5
Plasmodium berghei [21] = experiment: Antimalarial activity against Plasmodium berghei ANKA infected in NMRI mice (Mus musculus) assessed as reduction in parasitemia at 30 mg/kg, perorally administered as single dose measured on day 3 postinfection; assay type: functional; set-up: scale not given: the % may be the effect or the level left; settings: route oral; in short: as §1
Plasmodium berghei [22] = experiment: Antimalarial activity against Plasmodium berghei ANKA infected in NMRI mice (Mus musculus) assessed as reduction in parasitemia at 100 mg/kg, perorally administered as single dose measured on day 3 postinfection; assay type: functional; set-up: scale not given: the % may be the effect or the level left; settings: route oral; in short: as §1
[23] = AUC (0 to 24 hrs) in NMRI mouse at 26.5 mg/kg, po; settings: plasma

## COc1ccc(OC)c(CNc2ccc3nc(N)nc(N)c3c2Cl)c1
Plasmodium berghei [1]
  Activity: >99.99%
Plasmodium berghei [2]
  Survival: 6 days
Plasmodium berghei [3]
  Survival: 23.4 days
Plasmodium berghei [4]
  Survival: 28.4 days
Plasmodium berghei [5]
  Activity: inactive
Plasmodium berghei [6]
  Activity: 0%
Plasmodium berghei [7]
  Activity: 0%
Plasmodium berghei [8]
  Activity: 0%
Plasmodium berghei [9]
  Activity: 50%
Plasmodium berghei [10]
  Activity: 80%
Mus musculus [11]
  Activity: 0%
Mus musculus [12]
  Activity: 0%
[13]
  Ki: 0.39 nM
Dihydrofolate reductase
  Ki: 10.2 nM
Rattus norvegicus
  Activity: Toxic
Plasmodium berghei [14]
  ED50: 7.2 mg/kg
  ED90: 12.4 mg/kg
Plasmodium falciparum
  IC50: 4.48 nM
[15]
  Cmax: 5.1 µM
[16]
  AUC: 44.6 µM·h
[17]
  AUC: 67.3 µM·h
[18]
  half-life: 9.3 h
[19]
  bioavailability: 63%
[20]
  clearance: 17 mL/min/kg
Plasmodium berghei [21]
  Activity: >99.99%
Plasmodium berghei [22]
  Activity: >99.99%
[23]
  AUC(0-t) at 24 h: 17000 ng·h/mL

Source: ChEMBL document CHEMBL1255487, “Preclinical evaluation of the antifolate QN254, 5-chloro- N'6'-(2,5-dimethoxy-benzyl)-quinazoline-2,4,6-triamine, as an antimalarial drug candidate” (Antimicrob Agents Chemother, 2010)
